Measurements: ChEMBL document CHEMBL4825700, “A comprehensive assessment of a new series of 5',6'-difluorobenzotriazole-acrylonitrile derivatives as microtubule targeting agents (MTAs)” (Eur J Med Chem, 2021)
pIC50: −log10 of the molar value. Values belong to the compound of their own block, whether it stands above or below them. Calls of active or inactive are those of the source.

How the values were obtained:
[1] = Antiproliferative activity against human leukemia cells assessed as reduction in cell viability measured after 24 to 48 hrs by XTT assay; type: functional; conditions: Panel leukemia (Carcinoma cell lines), time 24-48 hrs; for CC50: read-out: LC50 (the source's name)
[2] = Antiproliferative against human breast cancer cells assessed as reduction in cell growth incubated for 24 to 48 hrs by XTT assay; type: functional, Panel breast (Carcinoma cell lines); conditions: Breast carcinoma cell, time 24-48 hrs
Outline: (§1)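 NCI60 panel screen by the NCI Developmental Therapeutics Program: single dose of 10 µM first; compounds meeting inhibition criteria retested at five 10-fold dilutions, 100 µM to 0.01 µM; GI50, TGI and LC50 derived.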

[3] = Antiproliferative against human melanoma cells assessed as reduction in cell growth incubated for 24 to 48 hrs by XTT assay; type: functional; conditions: Panel melanoma (Carcinoma cell lines), time 24-48 hrs; for CC50: read-out: LC50 (the source's name); outline: as §1
[4] = system: Panel CNS (Carcinoma cell lines); test: Antiproliferative activity against human CNS cancer cells assessed as reduction in cell viability measured after 24 to 48 hrs by XTT assay; type: functional; conditions: time 24-48 hrs; for CC50: read-out: LC50 (the source's name)
[5] = system: CCRF-CEM; test: Antiproliferative activity against human CCRF-CEM cells assessed as inhibition of cell growth at 10 uM measured after 24 to 48 hrs by XTT assay; type: functional; conditions: time 24-48 hrs, read-out: GI; outline: as §1
[6] = Antiproliferative activity against human NSC lung cancer cells assessed as reduction in cell viability measured after 24 to 48 hrs by XTT assay; type: functional; conditions: Non-small cell lung cancer cell line, time 24-48 hrs; for CC50: read-out: LC50 (the source's name)
[7] = system: HT1197; test: Antiproliferative activity against human HT1197 cells assessed as reduction in cell growth at 4 to 16 uM incubated for 72 hrs in presence of extrusion-pump inhibitor, SS26 by CellTox based fluorescence analysis; type: functional; conditions: dose 4-16 µM
Outline: (§2)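 A498, A-704, A549 and HT1197 cells (DMEM high glucose, 10% FBS, 37 °C, 5% CO2) plated 500/well with SiR-DNA 0.5 µM and CellTox Green 0.8x, treated next day at 1, 2, 4, 8, 16 µM alone or with EPI SS26 at fixed 1 µM, 0.3% DMSO. Nuclei and dead cells imaged at 0, 24, 48, 72 h; percentage growth calculated; three technical replicates.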

[8] = Antiproliferative against human prostate cancer cells assessed as reduction in cell growth incubated for 24 to 48 hrs by XTT assay; type: functional; conditions: Panel prostate (Carcinoma cell lines), time 24-48 hrs; outline: as §1
[9] = target: T1, Tubulin (Homo sapiens) (UniProt P68371+Q9H4B7+P0DPH7+P68366+Q13509+Q71U36+P04350+Q3ZCM7+P07437+P68363+Q9BQE3+Q6PEY2+Q13885+Q9BVA1+Q9BUF5); test: Disruption of microtubules in human HeLa cells assessed as increase in cytoplasmic dimensions at 50 nM incubated for 24 hrs by high-content confocal microscopy relative to control; type: cell-based
Outline: (§3)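 HeLa treated 24 h at 10, 25, 50, 100 and 500 nM, stained for β-tubulin and nuclei (DAPI), imaged by high-content confocal microscopy; tubulin disassembly and cell dimension compared with controls.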

[10] = species on record: Sus scrofa; test: Inhibition of pig tubulin polymerization measuring every 20 sec for 30 mins by fluorescence based analysis
[11] = system: HeLa; test: Induction of cell cycle arrest in human HeLa cells assessed as accumulation of cells at G0/G1 phase at 10 uM incubated for 48 hrs by 7-AAD staining based flow cytometry analysis (reference value: 65%); type: functional
Outline: (§4)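 HeLa seeded at 50% confluence, treated after 24 h with 5 or 10 µM for 24 or 48 h. Adherent plus floating cells fixed in ice-cold 70% ethanol overnight at -20 °C, stained with 7-AAD 20 min at room temperature; 20000 events per sample by flow cytometry; phase percentages compared with control.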

[12] = target: T1, Tubulin (Homo sapiens); test: Disruption of microtubules in human HeLa cells assessed as beta-tubulin disassembly at 50 to 500 nM incubated for 24 hrs by high-content confocal microscopy; type: cell-based; conditions: dose 50-500 nM; outline: as §3
[13] = system: HeLa; test: Induction of cell cycle arrest in human HeLa cells assessed as accumulation of cells at G2/M phase at 5 uM incubated for 48 hrs by 7-AAD staining based flow cytometry analysis (reference value: 30%); type: functional; outline: as §4
[14] = system: Panel NCI-60 (60 carcinoma cell lines); test: Antiproliferative against human NCI-60 cells assessed as reduction in cell growth incubated for 24 to 48 hrs by XTT assay; type: functional; conditions: time 24-48 hrs; outline: as §1
[15] = Antiproliferative against human renal cancer cells assessed as reduction in cell growth incubated for 24 to 48 hrs by XTT assay; type: functional; conditions: Panel renal (Carcinoma cell lines), time 24-48 hrs; outline: as §1
[16] = system: HeLa; test: Induction of cell cycle arrest in human HeLa cells assessed as accumulation of cells at G0/G1 phase at 5 uM incubated for 48 hrs by 7-AAD staining based flow cytometry analysis (reference value: 65%); type: functional; outline: as §4
[17] = system: HeLa; test: Induction of cell cycle arrest in human HeLa cells assessed as accumulation of cells at G2/M phase at 10 uM incubated for 24 hrs by 7-AAD staining based flow cytometry analysis (reference value: 30%); type: functional; outline: as §4
[18] = system: HeLa; test: Induction of cell cycle arrest in human HeLa cells assessed as accumulation of cells at G0/G1 phase at 5 uM incubated for 24 hrs by 7-AAD staining based flow cytometry analysis (reference value: 65%); type: functional; outline: as §4
[19] = system: HeLa; test: Antiproliferative activity against human HeLa cells assessed as reduction in cell viability measured after 48 hrs by XTT assay; type: functional, cell-based
Outline: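 HeLa (DMEM, 10% FBS, 37 °C, 5% CO2) seeded 1500 cells/well, treated 24 h later at 0.1–5 µM for 24 and 48 h; DMSO vehicle as control. XTT reagent 4 h at 37 °C, absorbance at 490 nm; IC50 calculated from viability; more than three independent experiments, each in triplicate.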

[20] = system: HeLa; test: Induction of incomplete cytokinesis with increased cell dimension in human HeLa cells at 0.3 uM measured after 48 hrs by fluorescence microscopy; type: functional, cell-based
[21] = Antiproliferative against human ovarian cancer cells assessed as reduction in cell growth incubated for 24 to 48 hrs by XTT assay; type: functional, Panel ovarian (Carcinoma cell lines); conditions: Ovarian carcinoma cell, time 24-48 hrs; outline: as §1
[22] = system: A498; test: Antiproliferative activity against human A498 cells assessed as reduction in cell growth at 4 to 16 uM incubated for 72 hrs in presence of extrusion-pump inhibitor, SS26 by CellTox based fluorescence analysis; type: functional; conditions: dose 4-16 µM; outline: as §2
[23] = system: HeLa; test: Induction of cell cycle arrest in human HeLa cells assessed as accumulation of cells at G2/M phase at 10 uM incubated for 48 hrs by 7-AAD staining based flow cytometry analysis (reference value: 30%); type: functional; outline: as §4
[24] = system: HeLa; test: Induction of cell cycle arrest in human HeLa cells assessed as accumulation of cells at S phase at 10 uM incubated for 24 hrs by 7-AAD staining based flow cytometry analysis (reference value: 5%); type: functional; outline: as §4
[25] = system: NCI-H522; test: Antiproliferative activity against human NCI-H522 cells assessed as reduction in cell growth at […] measured after 24 to 48 hrs by XTT assay; type: functional; conditions: time 24-48 hrs, read-out: GI; outline: as §1
[26] = system: HeLa; test: Induction of cell cycle arrest in human HeLa cells assessed as accumulation of cells at S phase at 5 uM incubated for 48 hrs by 7-AAD staining based flow cytometry analysis (reference value: 5%); type: functional; outline: as §4
[27] = system: Panel CNS (Carcinoma cell lines); test: Antiproliferative activity against human CNS cancer cells assessed as lethality measured after 24 to 48 hrs by XTT assay; type: functional; conditions: time 24-48 hrs
Outline: (§5)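 NCI60 screen run by the NCI Developmental Therapeutics Program. A single 10 µM dose was first tested across the full 60-cell-line panel. Compounds meeting the inhibition selection criteria were then retested at five 10-fold dilutions from 100 µM to 0.01 µM. GI50, TGI and LC50 were reported as molar concentrations for each tumour-type group.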

[28] = system: A549; test: Antiproliferative activity against human A549 cells assessed as reduction in cell growth at 4 to 16 uM incubated for 72 hrs in presence of extrusion-pump inhibitor, SS26 by CellTox based fluorescence analysis; type: functional; conditions: dose 4-16 µM; outline: as §2
[29] = system: U-251; test: Antiproliferative activity against human U-251 cells assessed as lethality measured after 24 to 48 hrs by XTT assay; type: functional; conditions: time 24-48 hrs; outline: as §5
[30] = species on record: Sus scrofa; test: Displacement of colchicine from pig tubulin assessed as reduction in colchicine effectiveness on tubulin assembly measured every 20 secs for 30 mins by fluorescence based analysis
[31] = system: HeLa; test: Induction of cell cycle arrest in human HeLa cells assessed as accumulation of cells at S phase at 10 uM incubated for 48 hrs by 7-AAD staining based flow cytometry analysis (reference value: 5%); type: functional; outline: as §4
[32] = system: HeLa; test: Induction of cell cycle arrest in human HeLa cells assessed as accumulation of cells at G2/M phase at 5 uM incubated for 24 hrs by 7-AAD staining based flow cytometry analysis (reference value: 30%); type: functional; outline: as §4
[33] = system: HeLa; test: Induction of cell cycle arrest in human HeLa cells assessed as accumulation of cells at S phase at 5 uM incubated for 24 hrs by 7-AAD staining based flow cytometry analysis (reference value: 5%); type: functional; outline: as §4
[34] = Antiproliferative activity against human colon cancer cells assessed as reduction in cell viability measured after 24 to 48 hrs by XTT assay; type: functional, Panel colon (Carcinoma cell lines); conditions: Colon carcinoma cell, time 24-48 hrs
[35] = system: HeLa; test: Induction of cell cycle arrest in human HeLa cells assessed as accumulation of cells at G0/G1 phase at 10 uM incubated for 24 hrs by 7-AAD staining based flow cytometry analysis (reference value: 65%); type: functional; outline: as §4
[36] = system: A704; test: Antiproliferative activity against human A704 cells assessed as reduction in cell growth at 4 to 16 uM incubated for 48 to 72 hrs in presence of extrusion-pump inhibitor, SS26 by CellTox based fluorescence analysis; type: functional; conditions: dose 4-16 µM, time 48-72 hrs; outline: as §2
[37] = system: CCRF-CEM; test: Antiproliferative activity against human CCRF-CEM cells assessed as inhibition of cell proliferation measured after 96 hrs by MTT assay; type: functional, cell-based
[38] = read-out: LC50 (the source's name)

Structure (SMILES): N#C/C(=C\c1cccc2cnccc12)n1nnc2ccccc21
GI50 [1]: 0.253 µM | TGI [1]: ≥ 24.3 µM | CC50 [1]: > 100 µM | GI50 [2]: 0.557 µM | LC50 [2]: > 100 µM | TGI [2]: ≥ 2.84 µM | GI50 [3]: 2.04 µM | TGI [3]: > 100 µM | CC50 [3]: > 100 µM | GI50 [4]: 0.184 µM | TGI [4]: ≥ 3.61 µM | CC50 [4]: > 100 µM | inhibition of growth at 10 µM [5]: 100% | GI50 [6]: 0.532 µM | TGI [6]: ≥ 5.13 µM | CC50 [6]: > 100 µM

Structure (SMILES): Cc1ccc(/C=C(\C#N)n2nnc3cc(F)c(F)cc32)cc1
Activity [7]: Active | GI50 [8]: 3.32 µM | TGI [8]: 15.6 µM | CC50 [8, 38]: 66.2 µM | fold change (FC) [9]: 3 | inhibition [10]: Active | Activity [11]: 10% | GI50 [1]: 0.391 µM | TGI [1]: ≥ 0.871 µM | CC50 [1]: > 100 µM | Activity [12]: Active | Activity [13]: 50% | GI50 [14]: ≤ 0.1 µM | TGI [14]: ≤ 1 µM | CC50 [14, 38]: ≤ 1 µM | GI50 [15]: 1.77 µM | TGI [15]: 7.41 µM | CC50 [15, 38]: ≥ 36.7 µM | Activity [16]: 41% | Activity [17]: 66% | Activity [18]: 39% | pIC50 [19]: 5.49 | Activity [20]: Active | GI50 [21]: 1.47 µM | TGI [21]: ≥ 6.08 µM | CC50 [21, 38]: ≥ 33.8 µM | Activity [22]: Active | Activity [23]: 87% | Activity [24]: 14% | inhibition of growth [25]: 93% | Activity [26]: 9% | GI50 [2]: 1.16 µM | LC50 [2]: > 100 µM | TGI [2]: ≥ 5.39 µM | Activity [27]: >=90% | GI50 [3]: 0.36 µM | TGI [3]: ≥ 100 µM | CC50 [3]: ≥ 7.67 µM | Activity [28]: Active | Activity [29]: >=90% | Activity [30]: Active | Activity [31]: 3% | Activity [32]: 54% | GI50 [4]: 1.48 µM | TGI [4]: 2.94 µM | CC50 [4]: ≥ 5.83 µM | Activity [33]: 7% | GI50 [34]: 0.421 µM | TGI [34]: 1.53 µM | CC50 [34, 38]: ≥ 5.8 µM | GI50 [6]: 0.291 µM | TGI [6]: 1.12 µM | CC50 [6]: ≥ 6.78 µM | Activity [35]: 20% | Activity [36]: Active

pIC50 [37]: 6.70
Structure (SMILES): COc1ccc(/C=C(\C#N)n2nnc3ccccc32)cc1
